Data reported in ChEMBL document CHEMBL3352487, “Synthesis, antibacterial activity, and biological evaluation of formyl hydroxyamino derivatives as novel potent peptide deformylase inhibitors against drug-resistant bacteria” (Eur J Med Chem, 2014).
Values after ≈ are worked out from the molar mass of the structure shown.

How the values were obtained:
[1] = Stability of the compound in artificial gastric juice measured every 2 hrs for 12 hrs by HPLC analysis; type: ADME; settings: simulated gi fluid
Staphylococcus aureus [2] = test: Antimicrobial activity against methicillin-susceptible Staphylococcus aureus after 24 hrs by broth microdilution method; type: functional
In short: (§1)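 Broth microdilution following NCCLS M7-A4; ATCC strains and clinical isolates from a provincial hospital.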

Escherichia coli [3] = test: Antimicrobial activity against Escherichia coli isolate 1 after 24 hrs by broth microdilution method; type: functional; settings: isolate 1, 24 h; in short: as §1
Escherichia coli [4] = test: Antimicrobial activity against Escherichia coli isolate 2 after 24 hrs by broth microdilution method; type: functional; settings: isolate 2, 24 h; in short: as §1
Staphylococcus aureus [5] = test: Antimicrobial activity against methicillin-resistant Staphylococcus aureus after 24 hrs by broth microdilution method; type: functional
In short: (§2)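 Broth microdilution following NCCLS M7-A4, using ATCC strains and clinical isolates from a provincial hospital.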

[6] = Solubility of the compound in artificial intestinal juice measured every 2 hrs for 12 hrs by HPLC analysis; type: physicochemical; settings: simulated gi fluid
Staphylococcus aureus [7] = test: Antimicrobial activity against Staphylococcus aureus after 24 hrs by broth microdilution method; type: functional; in short: as §1
[8] = Stability of the compound in artificial intestinal juice measured every 2 hrs for 12 hrs by HPLC analysis; type: physicochemical; settings: simulated gi fluid
[9] = tested on: Staphylococcus epidermidis; test: Antimicrobial activity against Staphylococcus epidermidis after 24 hrs by broth microdilution method; type: functional; in short: as §1
[10] = Solubility of the compound in artificial gastric juice measured every 2 hrs for 12 hrs by HPLC analysis; type: ADME; settings: simulated gi fluid
Staphylococcus aureus [11] = test: Antimicrobial activity against Staphylococcus aureus isolate 934387 after 24 hrs by broth microdilution method; type: functional; settings: isolate 934387, 24 h; in short: as §2
Staphylococcus aureus [12] = test: Antimicrobial activity against Staphylococcus aureus isolate 306 after 24 hrs by broth microdilution method; type: functional; settings: isolate 306, 24 h; in short: as §1
Staphylococcus aureus [13] = test: Antimicrobial activity against Staphylococcus aureus isolate MILES HALL after 24 hrs by broth microdilution method; type: functional; in short: as §2
Staphylococcus aureus [14] = test: Antimicrobial activity against Staphylococcus aureus isolate CL 938 after 24 hrs by broth microdilution method; type: functional; settings: isolate CL 938, 24 h; in short: as §1
Staphylococcus aureus [15] = test: Antimicrobial activity against Staphylococcus aureus isolate CL 939 after 24 hrs by broth microdilution method; type: functional; settings: isolate CL 939, 24 h; in short: as §2
Staphylococcus aureus [16] = test: Antimicrobial activity against Staphylococcus aureus isolate Ealing 32 after 24 hrs by broth microdilution method; type: functional; settings: isolate Ealing 32, 24 h; in short: as §1
Staphylococcus aureus [17] = test: Antimicrobial activity against Staphylococcus aureus isolate RN4220 pmz1 after 24 hrs by broth microdilution method; type: functional; settings: isolate RN4220 pmz1, 24 h; in short: as §2
Staphylococcus aureus [18] = test: Antimicrobial activity against Staphylococcus aureus isolate CL 1033 after 24 hrs by broth microdilution method; type: functional; settings: isolate CL 1033, 24 h; in short: as §1
Staphylococcus aureus [19] = test: Antimicrobial activity against Staphylococcus aureus isolate 934335 after 24 hrs by broth microdilution method; type: functional; settings: isolate 934335, 24 h; in short: as §1
Staphylococcus aureus [20] = test: Antimicrobial activity against Staphylococcus aureus isolate 929003 after 24 hrs by broth microdilution method; type: functional; settings: isolate 929003, 24 h; in short: as §1
Staphylococcus aureus [21] = test: Antimicrobial activity against Staphylococcus aureus isolate Ealing 23 after 24 hrs by broth microdilution method; type: functional; settings: isolate Ealing 23, 24 h; in short: as §2
Staphylococcus aureus [22] = test: Antimicrobial activity against Staphylococcus aureus isolate RN1030 after 24 hrs by broth microdilution method; type: functional; settings: isolate RN1030, 24 h; in short: as §2
Staphylococcus aureus [23] = test: Antimicrobial activity against Staphylococcus aureus isolate RUSSELL after 24 hrs by broth microdilution method; type: functional; in short: as §2
Staphylococcus aureus [24] = test: Antimicrobial activity against Staphylococcus aureus isolate 934334 after 24 hrs by broth microdilution method; type: functional; settings: isolate 934334, 24 h; in short: as §1
Staphylococcus aureus [25] = test: Antimicrobial activity against Staphylococcus aureus isolate NEQAS 4026 after 24 hrs by broth microdilution method; type: functional; settings: isolate NEQAS 4026, 24 h; in short: as §1
Staphylococcus aureus [26] = test: Antimicrobial activity against Staphylococcus aureus isolate NEQAS 4158 after 24 hrs by broth microdilution method; type: functional; settings: isolate NEQAS 4158, 24 h; in short: as §1
Staphylococcus aureus [27] = test: Antimicrobial activity against Staphylococcus aureus isolate Smith ATCC 13709 after 24 hrs by broth microdilution method; type: functional; settings: isolate Smith ATCC 13709, 24 h; in short: as §2
Staphylococcus aureus [28] = test: Antimicrobial activity against Staphylococcus aureus isolate F89 after 24 hrs by broth microdilution method; type: functional; settings: isolate F89, 24 h; in short: as §1
Staphylococcus aureus [29] = test: Antimicrobial activity against Staphylococcus aureus ATCC 29213 after 24 hrs by broth microdilution method; type: functional; settings: ATCC 29213, 24 h; in short: as §1
Staphylococcus aureus [30] = test: Antimicrobial activity against Staphylococcus aureus isolate OGA833 after 24 hrs by broth microdilution method; type: functional; settings: isolate OGA833, 24 h; in short: as §1
Staphylococcus aureus [31] = test: Antimicrobial activity against Staphylococcus aureus isolate MN 1255 after 24 hrs by broth microdilution method; type: functional; settings: isolate MN 1255, 24 h; in short: as §1
Staphylococcus aureus [32] = test: Antimicrobial activity against Staphylococcus aureus isolate RN1024 after 24 hrs by broth microdilution method; type: functional; settings: isolate RN1024, 24 h; in short: as §2
Staphylococcus aureus [33] = test: Antimicrobial activity against Staphylococcus aureus isolate 929035 after 24 hrs by broth microdilution method; type: functional; settings: isolate 929035, 24 h; in short: as §1
Staphylococcus aureus [34] = test: Antimicrobial activity against Staphylococcus aureus isolate 934324 after 24 hrs by broth microdilution method; type: functional; settings: isolate 934324, 24 h; in short: as §1
Staphylococcus aureus [35] = test: Antimicrobial activity against Staphylococcus aureus isolate CARTER 37 after 24 hrs by broth microdilution method; type: functional; settings: isolate CARTER 37, 24 h; in short: as §2

CCCC[C@H](CN(O)C=O)C(=O)N1CC=C[C@H]1C(=O)Nc1ccc(F)cn1
Stability [1]: Stable | MIC (Staphylococcus aureus [2]): 1 µg/mL (≈ 2.64 µM) | MIC (Escherichia coli [3]): > 64 µg/mL | MIC (Escherichia coli [4]): 64 µg/mL (≈ 169 µM) | MIC (Staphylococcus aureus [5]): 0.25 µg/mL (≈ 0.661 µM) | solubility [6]: soluble | MIC (Staphylococcus aureus [7]): 0.5 µg/mL (≈ 1.32 µM) | Stability [8]: Stable | MIC [9]: 0.5 µg/mL (≈ 1.32 µM) | solubility [10]: soluble

C/C(=C\C(=O)OCCCCCCCCC(=O)O)C[C@@H]1OC[C@H](C[C@@H]2O[C@H]2[C@@H](C)[C@H](C)O)[C@@H](O)[C@H]1O [MUPIROCIN]
MIC (Staphylococcus aureus [11]): 0.25 µg/mL (≈ 0.499 µM) | MIC (Staphylococcus aureus [12]): > 16 µg/mL | MIC (Staphylococcus aureus [13]): > 16 µg/mL | MIC (Staphylococcus aureus [14]): 0.25 µg/mL (≈ 0.499 µM) | MIC (Staphylococcus aureus [15]): 0.25 µg/mL (≈ 0.499 µM) | MIC (Staphylococcus aureus [16]): > 16 µg/mL | MIC (Staphylococcus aureus [17]): > 16 µg/mL | MIC (Staphylococcus aureus [18]): 0.25 µg/mL (≈ 0.499 µM) | MIC (Staphylococcus aureus [19]): 0.25 µg/mL (≈ 0.499 µM) | MIC (Staphylococcus aureus [20]): 0.25 µg/mL (≈ 0.499 µM) | MIC (Staphylococcus aureus [21]): > 16 µg/mL | MIC (Staphylococcus aureus [22]): 0.25 µg/mL (≈ 0.499 µM) | MIC (Staphylococcus aureus [23]): 0.25 µg/mL (≈ 0.499 µM) | MIC (Staphylococcus aureus [24]): 0.25 µg/mL (≈ 0.499 µM) | MIC (Staphylococcus aureus [25]): > 16 µg/mL | MIC (Staphylococcus aureus [26]): 0.25 µg/mL (≈ 0.499 µM) | MIC (Staphylococcus aureus [27]): 0.06 µg/mL (≈ 0.12 µM) | MIC (Staphylococcus aureus [28]): > 16 µg/mL | MIC (Staphylococcus aureus [29]): 0.25 µg/mL (≈ 0.499 µM) | MIC (Staphylococcus aureus [30]): > 16 µg/mL | MIC (Staphylococcus aureus [31]): 0.25 µg/mL (≈ 0.499 µM) | MIC (Staphylococcus aureus [32]): 0.25 µg/mL (≈ 0.499 µM) | MIC (Staphylococcus aureus [33]): 0.25 µg/mL (≈ 0.499 µM) | MIC (Staphylococcus aureus [34]): 0.25 µg/mL (≈ 0.499 µM) | MIC (Staphylococcus aureus [35]): > 16 µg/mL
